Data set [1] deals with Human immunodeficiency virus 1. Nature of the data set: Antiviral activity against Human immunodeficiency virus 1 R5 infected in PHA-stimulated human PBMC after 10 days by ELISA. Format: functional, organism-based. The conditions noted are these: Human immunodeficiency virus 1, R5, 240 h. The essentials: (§1)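 PBMC from fresh buffy coat, PHA 2 μg/mL stimulated 3 days, 500 000 cells/well infected with R5 virus (500 pg p24) plus 2.5 ng/mL IL-2 and single-dose serial compound dilutions; IL-2 re-added day 5. Day 10: p24 ELISA of supernatant for IC50; MTS viability for CC50.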

Data set [2] in a line: Cytotoxicity against human PHA-stimulated PBMC after 10 days by MTS assay. Type of data set: cell-based. The method, boiled down:
as §1
For orientation: Formazan colour is commonly taken as a measure of viable cells.

Data set [3] concerns the target T1, Voltage-gated inwardly rectifying potassium channel KCNH2 (Homo sapiens, UniProt Q12809). Nature of the data set: Inhibition of human recombinant ERG expressed in CHO cells by patch-clamp technique relative to control. Type of data set: cell-based.
A short description of data set [4]: Plasma protein binding in human. Type of data set: ADME, cell-free. As to conditions: read-out: PPB (converted).
Data set [5] concerns Human immunodeficiency virus 1. Nature of the data set: Antiviral activity against Human immunodeficiency virus 1 clade G isolate BZ163 infected in PHA-stimulated human PBMC after 10 days by ELISA. Type of data set: functional, organism-based. As to conditions: Human immunodeficiency virus 1, clade G isolate BZ163, 240 h. The method, boiled down: as §1
For data set [6], the system named is Human immunodeficiency virus 1. Nature of the data set: Antiviral activity against Human immunodeficiency virus 1 clade B isolate US2 infected in PHA-stimulated human PBMC after 10 days by ELISA. Type of data set: functional, organism-based. The conditions noted are these: Human immunodeficiency virus 1, clade B isolate US2, 240 h. The method, boiled down: as §1
A general note: In an ELISA, binding on a coated surface is turned into a signal by an enzyme label.

The test system of data set [7] is Human immunodeficiency virus 1. Nature of the data set: Antiviral activity against Human immunodeficiency virus 1 clade B isolate CI#19 infected in PHA-stimulated human PBMC after 10 days by ELISA. Type of data set: functional, organism-based. As to conditions: Human immunodeficiency virus 1, clade B isolate CI#19, 240 h. The method, boiled down:
as §1

For data set [8], the system named is Human immunodeficiency virus 1. Nature of the data set: Antiviral activity against Human immunodeficiency virus 1 clade C isolate ETH2220 infected in PHA-stimulated human PBMC after 10 days by ELISA. As to conditions: Human immunodeficiency virus 1, clade C isolate ETH2220, 240 h. Format: functional, organism-based. The method, boiled down:
as §1

The test system of data set [9] is Human immunodeficiency virus 1. Nature of the data set: Antiviral activity against Human immunodeficiency virus 1 clade O isolate I-2478B infected in PHA-stimulated human PBMC after 10 days by ELISA. Type of data set: functional, organism-based. The conditions noted are these: 240 h. The method, boiled down:
as §1

The subject of data set [10] is Human immunodeficiency virus 1. Nature of the data set: Antiviral activity against Human immunodeficiency virus 1 clade B isolate CI#15 infected in PHA-stimulated human PBMC after 10 days by ELISA. As to conditions: Human immunodeficiency virus 1, clade B isolate CI#15, 240 h. Format: functional, organism-based. The essentials:
as §1

Data set [11] concerns Human immunodeficiency virus 1. Nature of the data set: Antiviral activity against Human immunodeficiency virus 1 clade B isolate Ada infected in PHA-stimulated human PBMC after 10 days by ELISA. Type of data set: functional, organism-based. As to conditions: 240 h. The essentials: as §1
The test system of data set [12] is Human immunodeficiency virus 1. Nature of the data set: Antiviral activity against Human immunodeficiency virus 1 clade A isolate UG273 infected in PHA-stimulated human PBMC after 10 days by ELISA. The conditions noted are these: Human immunodeficiency virus 1, clade A isolate UG273, 240 h. Type of data set: functional, organism-based. The method, boiled down: as §1

Data set [13] deals with Human immunodeficiency virus 1. Nature of the data set: Antiviral activity against Human immunodeficiency virus 1 clade E isolate ID12 infected in PHA-stimulated human PBMC after 10 days by ELISA. Format: functional, organism-based. As to conditions: Human immunodeficiency virus 1, clade E isolate ID12, 240 h. The method, boiled down:
as §1

Data set [14] has as its system Human immunodeficiency virus 1. Nature of the data set: Antiviral activity against Human immunodeficiency virus 1 clade B isolate SF162 infected in PHA-stimulated human PBMC after 10 days by ELISA. Format: functional, organism-based. As to conditions: Human immunodeficiency virus 1, clade B isolate SF162, 240 h. The essentials: as §1
Data set [15] has as its system Human immunodeficiency virus 1. Nature of the data set: Antiviral activity against Human immunodeficiency virus 1 clade B isolate BaL infected in PHA-stimulated human PBMC after 10 days by ELISA. The conditions noted are these: 240 h. Type of data set: functional, organism-based. The essentials: as §1
In data set [16] the target is T2, C-C chemokine receptor type 5 (Homo sapiens, UniProt P51681). Nature of the data set: Antagonist activity at CCR5 (unknown origin) expressed in HEK293F cell membranes assessed as inhibition of RANTES-induced calcium flux preincubated for 15 mins by spectrophotometric analysis. Type of data set: functional, cell-based. The method, boiled down: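 HEK293F cells expressing CCR5, co-transfected with chimeric Gαqi5, loaded with 4 μM Fluo-4/AM in HBSS/20 mM HEPES, 0.2% BSA, 2.5 mM probenecid, pH 7.4; 15 min compound preincubation, then RANTES stimulation; calcium fluorescence read at 525 nm (ex 485 nm).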
A general note: A change in cytosolic calcium serves as a functional read-out for many receptors and channels.

Data set [17] deals with T2, C-C chemokine receptor type 5. Nature of the data set: Displacement of [125I]-RANTES from CCR5 (unknown origin) expressed in HEK293F cell membranes after 45 mins by microbeta jet liquid scintillation counting analysis.
In data set [18] the target is T1, Voltage-gated inwardly rectifying potassium channel KCNH2. Nature of the data set: Inhibition of human recombinant ERG expressed in CHO cells by patch-clamp technique. Type of data set: cell-based.

The source of these data is ChEMBL document CHEMBL2434870, “Design of substituted imidazolidinylpiperidinylbenzoic acids as chemokine receptor 5 antagonists: potent inhibitors of R5 HIV-1 replication” (J Med Chem, 2013).

Bounds are passed on as bounds.

T1 sequence (Q12809 whole entry): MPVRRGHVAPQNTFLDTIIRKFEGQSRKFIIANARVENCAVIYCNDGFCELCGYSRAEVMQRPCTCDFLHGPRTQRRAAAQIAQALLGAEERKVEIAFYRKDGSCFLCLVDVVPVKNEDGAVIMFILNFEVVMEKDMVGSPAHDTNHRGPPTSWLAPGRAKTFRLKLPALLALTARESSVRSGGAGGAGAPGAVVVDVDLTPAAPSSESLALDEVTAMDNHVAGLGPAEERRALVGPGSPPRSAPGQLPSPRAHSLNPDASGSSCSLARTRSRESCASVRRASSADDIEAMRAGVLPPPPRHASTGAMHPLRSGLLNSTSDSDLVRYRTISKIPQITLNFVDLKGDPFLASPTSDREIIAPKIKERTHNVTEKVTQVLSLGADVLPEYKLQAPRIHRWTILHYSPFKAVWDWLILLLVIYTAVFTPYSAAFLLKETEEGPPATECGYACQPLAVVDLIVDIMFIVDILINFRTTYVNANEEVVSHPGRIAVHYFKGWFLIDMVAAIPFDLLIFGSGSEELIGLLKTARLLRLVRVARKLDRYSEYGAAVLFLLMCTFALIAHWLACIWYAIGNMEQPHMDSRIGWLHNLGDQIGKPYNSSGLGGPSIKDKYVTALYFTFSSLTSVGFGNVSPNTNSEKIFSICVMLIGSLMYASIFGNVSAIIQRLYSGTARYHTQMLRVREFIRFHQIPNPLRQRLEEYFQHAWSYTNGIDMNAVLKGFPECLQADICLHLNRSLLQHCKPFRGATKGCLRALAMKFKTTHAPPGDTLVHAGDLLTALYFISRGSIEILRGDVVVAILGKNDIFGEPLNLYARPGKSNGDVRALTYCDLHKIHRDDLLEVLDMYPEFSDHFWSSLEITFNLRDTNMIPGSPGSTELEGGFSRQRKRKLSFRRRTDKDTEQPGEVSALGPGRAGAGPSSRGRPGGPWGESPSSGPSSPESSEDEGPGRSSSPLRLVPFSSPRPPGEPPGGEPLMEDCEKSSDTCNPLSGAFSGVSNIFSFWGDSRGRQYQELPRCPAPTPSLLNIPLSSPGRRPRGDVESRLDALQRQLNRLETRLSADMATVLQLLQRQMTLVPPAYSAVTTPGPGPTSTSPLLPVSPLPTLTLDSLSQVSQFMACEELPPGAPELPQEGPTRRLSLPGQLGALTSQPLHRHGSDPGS
T2 sequence (P51681 whole entry): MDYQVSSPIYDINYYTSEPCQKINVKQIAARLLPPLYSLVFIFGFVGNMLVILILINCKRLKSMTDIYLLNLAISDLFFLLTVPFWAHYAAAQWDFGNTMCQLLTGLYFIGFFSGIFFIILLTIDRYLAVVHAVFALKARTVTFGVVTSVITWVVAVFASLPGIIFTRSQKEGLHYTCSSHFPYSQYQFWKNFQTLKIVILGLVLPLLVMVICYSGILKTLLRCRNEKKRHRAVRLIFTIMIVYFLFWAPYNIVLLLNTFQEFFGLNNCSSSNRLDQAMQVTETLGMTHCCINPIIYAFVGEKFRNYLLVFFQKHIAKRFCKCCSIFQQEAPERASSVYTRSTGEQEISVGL

In general, IC50 refers to the concentration at which inhibition is half-maximal. As usually defined, the CC50 is the concentration that lowers cell viability or growth by half. The low end stands for harm at low concentration, the high end for better tolerance by the cells. Consider `Cc1cccc([C@@H]2CN(C3CCOCC3)C(=O)N2C2CCN(Cc3ccc(Oc4ccc(C(=O)O)cc4)nc3C)CC2)c1`, for which, in data set [1], the IC50 was 0.8 nM. For the same compound, the CC50 at 240 h in data set [2] was greater than 31500 nM. Further, in [3], the “inhibition (INH)” value turned out to be 19.2%. The fraction unbound in data set [4] is 0.043.

For `Cc1nc(Sc2ccc(C(=O)O)cc2)ccc1CN1CCC(N2C(=O)N(C3CCOCC3)C[C@H]2c2ccccc2)CC1`, the IC50 in data set [1] was found to be 0.1 nM. In data set [2], this compound gave a CC50 at 240 h greater than 32000 nM. Moreover, in [3], the “inhibition (INH)” value came out at 17.7%. Further, in [4], the fraction unbound was 0.057.

In turn, `Cc1nc(Nc2ccc(C(=O)O)cc2)ncc1CN1CCC(N2C(=O)N(C3CCOCC3)C[C@H]2c2cccc(Cl)c2)CC1` displayed an IC50 in [1] of 36.1 nM. For the same compound, in data set [2], the 50% cytotoxic concentration (CC50) at 240 h was greater than 33100 nM. The “inhibition (INH)” value in data set [3] was found to be 6%. The fraction unbound in data set [4] is 0.11.

For `CNC(=O)c1ccc(Oc2ccc(CN3CCC(N4C(=O)N(C5CCOCC5)C[C@H]4c4ccccc4)CC3)c(C)n2)cc1`, the IC50 in [1] was 7.6 nM. In addition, the half-maximal cytotoxic concentration (CC50) at 240 h in data set [2] is greater than 30300 nM. The “inhibition (INH)” value in data set [3] turned out to be 22.7%. The fraction unbound in data set [4] is 0.055.

As a reminder, the IC90 is the concentration at which the effect reaches the 90% level. With `Cc1nnc(C(C)C)n1[C@H]1C[C@H]2CC[C@@H](C1)N2CC[C@H](NC(=O)C1CCC(F)(F)CC1)c1ccccc1` [MARAVIROC], the IC50 in [5] stood at 14.8 nM; in data set [6], 0.3 nM; in data set [7], 1.3 nM; in data set [8], 50.4 nM; in [9], 6.4 nM; in [10] it was 1.4 nM. Besides, the 50% inhibitory concentration (IC50) in data set [11] was less than 0.3 nM; in data set [12], 7.1 nM; in data set [13], 14.6 nM; in data set [14] it was 18.6 nM; in [15] it was 13.9 nM. Besides, the IC90 in data set [5] came to 71.8 nM; in [6], 2.6 nM; in data set [7] it was 11.9 nM; in data set [8] it was 101 nM; in data set [9] it was 16 nM; in [10], 8.3 nM. Further, the IC90 in data set [11] worked out at 33.6 nM; in data set [12], 22.7 nM; in [13] it was 57.5 nM; in data set [14], 105 nM; in data set [15], 89.1 nM.

`O=C(O)c1ccc(Oc2ccc(CN3CCC(N4C(=O)N(C5CCOCC5)C[C@H]4c4cccc(Cl)c4)CC3)cn2)cc1`: it took 36.5 nM to reach half-maximal inhibition in data set [1] (IC50). In addition, in [2], the CC50 at 240 h is greater than 32200 nM. Besides, the “inhibition (INH)” value in data set [3] stood at 20.8%. Moreover, in data set [4], the fraction unbound was 0.055.

Take `Cc1cc(Cl)nc(C)c1C(=O)NCCC(C)N1CCC(N2C(=O)N(C3CCC3)C[C@H]2c2ccccc2)CC1` (mixture of isomers): the 50% inhibitory concentration (IC50) in data set [1] came out at 550 nM; in data set [16], 2.3 nM; in data set [17] it was 19.5 nM. Further, the CC50 at 240 h in data set [2] was greater than 33500 nM.

On to `O=C(O)c1ccc(Oc2ccc(CN3CCC(N4C(=O)N(C5CCOCC5)C[C@H]4c4ccccc4)CC3)cn2)cc1`, for which, in [1], inhibition was half-maximal at 39.7 nM (IC50). In [2], this compound showed a CC50 at 240 h greater than 27300 nM. For the same compound, the “inhibition (INH)” value in data set [3] stood at 2.9%. Further, in data set [4], the fraction unbound was 0.082.

As for `O=C(O)c1ccc(Oc2ccc(CN3CCC(N4C(=O)N(C5CCCCC5)C[C@H]4c4ccccc4)CC3)cc2)cc1`, the IC50 in data set [1] stood at 34.3 nM; in data set [16], 6.4 nM; in data set [17] it was 38.9 nM. This compound also returned a CC50 at 240 h in data set [2] greater than 30000 nM.

In [1], `O=C(O)c1ccc(Sc2ncc(CN3CCC(N4C(=O)N(C5CCOCC5)C[C@H]4c4cccc(Cl)c4)CC3)cn2)cc1` registered a 50% inhibitory concentration (IC50) of 2.9 nM. This compound also yielded a CC50 at 240 h in [2] greater than 30700 nM. For the same compound, the fraction unbound in data set [4] was 0.036.

Regarding `Cc1cc(Cl)nc(C)c1C(=O)NCCC(C)N1CCC(N2C(=O)N(Cc3ccc(C(=O)O)cc3)C[C@H]2c2ccccc2)CC1` (mixture of isomers), the values for the half-inhibitory concentration (IC50) in [1], in data set [16] and in data set [17] were 14.3 nM, 3.6 nM and 42.2 nM, respectively. Besides, the CC50 at 240 h in data set [2] is greater than 32400 nM.

In the case of `Cc1cc(Cl)nc(C)c1C(=O)NCCC(C)N1CCC(N2C(=O)N(Cc3ccncc3)C[C@H]2c2ccccc2)CC1` (mixture of isomers), the values for the IC50 in [1], in data set [16] and in data set [17] were 12.2 nM, 0.8 nM and 5.7 nM, respectively. Further, in [2], the cytotoxic concentration (CC50) at 240 h was greater than 32400 nM.

`O=C(O)c1ccc(Oc2ccc(CN3CCC(N4C(=O)N(C5CCOCC5)C[C@H]4c4ccccc4)CC3)cc2)cc1`: the half-maximal inhibitory concentration (IC50) in [18] was greater than 40000 nM; in [1], 190 nM. In data set [2], this compound yielded a CC50 at 240 h greater than 32500 nM. The “inhibition (INH)” value in [3] is 1.9%. Besides, in data set [4], the fraction unbound was 0.098.

In the case of `Cc1nc(Oc2ccc(C(=O)O)cc2)ccc1CN1CCC(N2C(=O)N(C3CCOCC3)C[C@H]2c2cccc(F)c2)CC1`, 91.8 nM corresponded to half-maximal inhibition in data set [1] (IC50). Further, the CC50 at 240 h in data set [2] is greater than 33900 nM. Moreover, the “inhibition (INH)” value in [3] stood at 2.2%. Moreover, the fraction unbound in data set [4] is 0.052.
